According to article PMC12153341 (Nucleic Acids Research, 2025):
Where “and” joins values, the source holds several entries; their conditions need not be identical. Equal entries are not always repeated. Entries after “also recorded” stand apart in the source; their conditions may differ. Blank lines part the entries; values can stand above or below the molecule they belong to.

Columns and labels:
[1] = system: Opto-KIF2C condensates in Flp-In T-REx 293 cells; experiment: Opto-KIF2C foci formation; format: cell-based; settings: mitotic cells; for number of optogenetic KIF2C condensates formed upon blue light exposure: light ON
[2] = system: proteins in the vicinity of TurboID-Opto-KIF2C condensates, Flp-In T-Rex 293 cells; format: cell-based; settings: light OFF and ON conditions
In short: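 Flp-In T-REx 293 cells stably carrying TurboID-Opto-KIF2C, nocodazole-arrested, at 75% confluence, induced with 6 ng/ml doxycycline for 16 h. Biotin added while cells received 15 min of blue-light cycles (4 s light/30 s dark), or kept dark. Lysates sonicated and cleared; 1 mg protein bound to streptavidin-agarose 3 h at 4°C, stringently washed, boiled in Laemmli buffer. Detection by HRP immunoblot with ECL.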

[3] = system: Opto-KIF2C condensates in Flp-In T-REx 293 cells; format: cell-based
In short: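 Opto-KIF2C expression induced with 1 μg/ml doxycycline for 16 h in cells plated at ~70% confluency in DMEM. Mitotic arrest used 100 ng/ml nocodazole for 16 h. Condensation induced under 488 nm LEDs at 10 mW/cm2, with 5 min of 4 s light/10 s dark cycles. Cells fixed in 4% PFA 15 min, permeabilized in 0.2% Triton 10 min, blocked in 3% BSA; primary and secondary antibodies 1 h RT each.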

[4] = system: Opto-KIF2C foci in Flp-In T-REx 293 cells; experiment: SIM measurement of Opto-KIF2C foci area; format: cell-based; settings: mitotic cells, 5 min 488 nm light, about 0.1 μm^2 without nocodazole
KIF2C Nt (KIF2C1-79) = biological target: T1, KIF2C Nt (KIF2C1-79) (Homo sapiens, UniProt Q99661); format: binding; settings: 15N-labeled KIF2C1-79, molar ratios 1:0 to 1:2, DPBS pH 7.0, 10°C
T1 sequence (Q99661 1-79): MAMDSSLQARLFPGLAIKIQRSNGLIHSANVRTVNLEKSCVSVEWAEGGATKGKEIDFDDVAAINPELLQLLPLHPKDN

KIF2A Nt (KIF2A1-77) = KIF2A Nt (KIF2A1-77) (Homo sapiens, UniProt O00139); format: binding; settings: 15N-labeled KIF2A1-77, molar ratios 1:0 to 1:2, DPBS pH 7.0, 10°C
[5] = biological target: KIF2A N-terminal domain, KIF2A_(1-77) (human) (UniProt O00139); experiment: ITC
[6] = biological target: KIF2C N-terminal domain, KIF2C_(1-79) (human) (UniProt Q99661); experiment: ITC
[7] = biological target: T2, BRCA2_(48-218) phosphorylated by PLK1 (human, UniProt P51587 48-218, phosphoserine 193, phosphothreonine 207; 15N-labelled); experiment: NMR titration
T2 sequence (looked up): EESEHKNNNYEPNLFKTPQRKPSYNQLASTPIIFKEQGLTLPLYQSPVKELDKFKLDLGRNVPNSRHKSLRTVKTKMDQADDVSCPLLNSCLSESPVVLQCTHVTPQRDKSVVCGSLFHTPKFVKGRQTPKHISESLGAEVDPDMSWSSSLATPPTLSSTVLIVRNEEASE

KIF2A N-terminal domain, KIF2A_(1-77) (human), sequence (O00139 1-77): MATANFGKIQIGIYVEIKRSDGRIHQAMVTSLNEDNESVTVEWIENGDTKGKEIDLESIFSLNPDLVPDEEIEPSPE
KIF2A Nt (KIF2A1-77), sequence (O00139 1-77): as above

Molecule: COc1cc2c(Nc3ccc(NC(=O)c4ccccc4)cc3)ncnc2cc1OCCCN1CCOCC1 [ZM447439]
- formation of KIF2C condensates formed without light ([1]; light OFF): completely abolished
- number of optogenetic KIF2C condensates formed upon blue light exposure ([1]; Noc (+)): did not change
- number of optogenetic KIF2C condensates formed upon blue light exposure ([1]; Noc (-)): mildly decreased
- abundance of PLK1 in the vicinity of KIF2C condensates [2]: less abundant
- BRCA2-pT207 in KIF2C condensates (immunofluorescence, co-localization) ([3]; Flp-In T-Rex 293 cells): could not detect; also recorded: abolished
- PLK1 and PLK1-pT210 within Opto-KIF2C condensates (immunofluorescence) ([3]; mitotic cells, absence or presence of nocodazole): unable to detect

Molecule: COC(=O)Nc1nc2ccc(C(=O)c3cccs3)cc2[nH]1 [nocodazole]
- area of the Opto-KIF2C condensates [4]: about 0.15 μm^2

- binding to KIF2C Nt by NMR chemical shift analysis (KIF2C Nt (KIF2C1-79)): did not detect any binding
- binding to KIF2A Nt by NMR chemical shift analysis (KIF2A Nt (KIF2A1-77)): did not detect any binding
Molecule: BRCA2_194-214: non-phosphorylated synthetic BRCA2 peptide, residues 194-214 (WSSSLATPPTLSSTVLIVRNE)

- Kd [5]: 600 nM
- dH [5]: -15.7 kcal/mol and -18.1 kcal/mol
- Kd [6]: 480 nM and 1300 nM
- dH [6]: -19.1 kcal/mol and -12.1 kcal/mol
Molecule: BRCA2_(194-214(pT207)) peptide (from UniProt P51587 194-214)

- binding result [7]: binds
B1: KIF2C N-terminal domain, KIF2C_(1-79) (domain or fragment, human, UniProt Q99661 1-79, looked up)
chain: MAMDSSLQARLFPGLAIKIQRSNGLIHSANVRTVNLEKSCVSVEWAEGGATKGKEIDFDDVAAINPELLQLLPLHPKDN
modifications: 15N-labelled where it is the observed protein in NMR
